Experimental data published in ChEMBL document CHEMBL1629548, “In vitro activities of tigecycline against clinical isolates of Aeromonas, Vibrio, and Salmonella species in Taiwan” (2008).
Values after ≈ are worked out from the molar mass of the structure shown.

What was measured:
Vibrio cholerae [1] = assay: Antimicrobial activity against Vibrio cholerae non-O1 assessed as percent tetracyclin-resistant isolate at 0.12 to 16 ug/ml by broth microdilution method; format: functional
Vibrio cholerae [2] = assay: Antimicrobial activity against Vibrio cholerae non-O1 by broth microdilution method; format: functional
Summary of the method: (§1)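 Tigecycline MICs for clinical isolates (Taiwan) were determined by broth microdilution over 0.03 to 128 μg/ml. A control strain was included, and its MICs had to fall within the recommended range. Susceptible, intermediate and resistant categories were assigned from the MICs using US FDA and EUCAST breakpoints.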

Aeromonas hydrophila [3] = assay: Antimicrobial activity against Aeromonas hydrophila assessed as percent tetracyclin-resistant isolate at 0.25 to >16 ug/ml by broth microdilution method; format: functional
Summary of the method: (§2)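 Tetracycline MICs for clinical isolates were determined by broth microdilution over 0.03 to 128 μg/ml. The reported value is the rate of isolates not susceptible to tetracycline for each species or serogroup.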

Aeromonas caviae [4] = assay: Antimicrobial activity against Aeromonas caviae assessed as percent tetracyclin-resistant isolate at 0.25 to >16 ug/ml by broth microdilution method; format: functional; summary of the method: as §2
Aeromonas sobria [5] = assay: Antimicrobial activity against Aeromonas sobria assessed as percent tetracyclin-resistant isolate at 0.25 to >16 ug/ml by broth microdilution method; format: functional; summary of the method: as §2
Aeromonas hydrophila [6] = assay: Antimicrobial activity against Aeromonas hydrophila by broth microdilution method; format: functional
Summary of the method: (§3)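 Clinical isolates from Taiwan; tigecycline and tetracycline MICs by broth microdilution per CLSI guidelines, tested over 0.03 μg/ml to 128 μg/ml; a control strain was included.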

Aeromonas caviae [7] = assay: Antimicrobial activity against Aeromonas caviae by broth microdilution method; format: functional; summary of the method: as §3
Aeromonas sobria [8] = assay: Antimicrobial activity against Aeromonas sobria by broth microdilution method; format: functional; summary of the method: as §3
[9] = Antimicrobial activity against Salmonella serotype Choleraesuis assessed as percent tetracyclin-resistant isolate at 1 to >128 ug/ml by broth microdilution method; format: functional, Salmonella enterica subsp. enterica serovar Choleraesuis; summary of the method: as §2
Salmonella typhimurium [10] = assay: Antimicrobial activity against Salmonella serotype Typhimurium assessed as percent tetracyclin-resistant isolate at 1 to >128 ug/ml by broth microdilution method; format: functional, Salmonella enterica subsp. enterica serovar Typhimurium; summary of the method: as §2
Salmonella [11] = assay: Antimicrobial activity against Salmonella serogroup O7 assessed as percent tetracyclin-resistant isolate at 1 to >128 ug/ml by broth microdilution method; format: functional; summary of the method: as §2
Salmonella [12] = assay: Antimicrobial activity against Salmonella serogroup O8 assessed as percent tetracyclin-resistant isolate at 1 to >128 ug/ml by broth microdilution method; format: functional; summary of the method: as §2
Salmonella [13] = assay: Antimicrobial activity against Salmonella serogroup O9 assessed as percent tetracyclin-resistant isolate at 1 to >128 ug/ml by broth microdilution method; format: functional; summary of the method: as §2
[14] = Antimicrobial activity against Salmonella serotype Choleraesuis by broth microdilution method; format: functional, Salmonella enterica subsp. enterica serovar Choleraesuis; conditions: Salmonella enterica; summary of the method: as §1
Salmonella typhimurium [15] = assay: Antimicrobial activity against Salmonella serotype Typhimurium by broth microdilution method; format: functional, Salmonella enterica subsp. enterica serovar Typhimurium; conditions: Salmonella enterica; summary of the method: as §3
Salmonella [16] = assay: Antimicrobial activity against Salmonella serogroup O7 by broth microdilution method; format: functional; summary of the method: as §3
Salmonella [17] = assay: Antimicrobial activity against Salmonella serogroup O8 by broth microdilution method; format: functional; summary of the method: as §3
Salmonella [18] = assay: Antimicrobial activity against Salmonella serogroup O9 by broth microdilution method; format: functional; summary of the method: as §3
Aeromonas sp. [19] = assay: Antimicrobial activity against tetracycline-susceptible Aeromonas sp. isolate by broth microdilution method; format: functional; summary of the method: as §3
Aeromonas sp. [20] = assay: Antimicrobial activity against tetracycline-nonsusceptible Aeromonas sp. isolate by broth microdilution method; format: functional; summary of the method: as §3
Vibrio [21] = assay: Antimicrobial activity against tetracycline-susceptible Vibrio sp. Isolate by broth microdilution method; format: functional; summary of the method: as §3
Vibrio [22] = assay: Antimicrobial activity against tetracycline-nonsusceptible Vibrio sp. Isolate by broth microdilution method; format: functional; summary of the method: as §3
Salmonella [23] = assay: Antimicrobial activity against tetracycline-susceptible Salmonella sp. Isolate by broth microdilution method; format: functional; summary of the method: as §3
Salmonella [24] = assay: Antimicrobial activity against tetracycline-nonsusceptible Salmonella sp. Isolate by broth microdilution method; format: functional; summary of the method: as §3
Aeromonas caviae [25] = assay: Antimicrobial activity against tigecycline-intermediate Aeromonas caviae isolate by broth microdilution method; format: functional; summary of the method: as §3
Aeromonas hydrophila [26] = assay: Antimicrobial activity against Aeromonas hydrophila assessed as susceptibility level by disk diffusion method; format: functional
Summary of the method: (§4)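 Cefotaxime and ciprofloxacin susceptibility taken from routine clinical laboratory reports; disk diffusion per CLSI guidelines.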

Aeromonas caviae [27] = assay: Antimicrobial activity against Aeromonas caviae assessed as susceptibility level by disk diffusion method; format: functional; summary of the method: as §4
Aeromonas sobria [28] = assay: Antimicrobial activity against Aeromonas sobria assessed as susceptibility level by disk diffusion method; format: functional; summary of the method: as §4

## CN(C)[C@@H]1C(O)=C(C(N)=O)C(=O)[C@@]2(O)C(O)=C3C(=O)c4c(O)cccc4[C@@](C)(O)[C@H]3C[C@@H]12 [TETRACYCLINE]
Vibrio cholerae [1]
  Activity: 8%
Vibrio cholerae [2]
  MIC90: 1 µg/mL (≈ 2.25 µM)
Aeromonas hydrophila [3]
  Activity: 36%
Aeromonas caviae [4]
  Activity: 37%
Aeromonas sobria [5]
  Activity: 57%
Aeromonas hydrophila [6]
  MIC90: 16 µg/mL (≈ 36 µM)
Aeromonas caviae [7]
  MIC90: 16 µg/mL (≈ 36 µM)
Aeromonas sobria [8]
  MIC90: 16 µg/mL (≈ 36 µM)
[9]
  Activity: 84%
Salmonella typhimurium [10]
  Activity: 65%
Salmonella [11]
  Activity: 38%
Salmonella [12]
  Activity: 71%
Salmonella [13]
  Activity: 16%
[14]
  MIC90: > 128 µg/mL
Salmonella typhimurium [15]
  MIC90: > 128 µg/mL
Salmonella [16]
  MIC90: > 128 µg/mL
Salmonella [17]
  MIC90: > 128 µg/mL
Salmonella [18]
  MIC90: > 128 µg/mL
Aeromonas sp. [19]
  MIC: ≤ 4 µg/mL
Aeromonas sp. [20]
  MIC: ≥ 8 µg/mL
Vibrio [21]
  MIC: ≤ 4 µg/mL
Vibrio [22]
  MIC: ≥ 8 µg/mL
Salmonella [23]
  MIC: ≤ 4 µg/mL
Salmonella [24]
  MIC: ≥ 8 µg/mL
Aeromonas caviae [25]
  MIC: > 128 µg/mL

## CO/N=C(\C(=O)N[C@@H]1C(=O)N2C(C(=O)O)=C(COC(C)=O)CS[C@H]12)c1csc(N)n1 [CEFOTAXIME]
Aeromonas hydrophila [26]
  Activity: 79%
Aeromonas caviae [27]
  Activity: 73%
Aeromonas sobria [28]
  Activity: 95%
